A selection: hits, their analogues and other compounds. The true share with any hit is near 5.5%.
RAM network inh: yeast RAM network inhibition. S. cerevisiae dse1pr::URA3 reporter, 5-FOA growth OD615, 2 d; analog-sensitive cbk1-as2 kinase mutant strain. inhibition, % at 50 µM. 1.8% of 190,000 active. AID 868;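 active = inhibition above a set limit, 3 SD over mean compound inhibition, cut at about 8.4% in these data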;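 also: inhibition rescues growth on 5-FOA so higher OD means more RAM inhibition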
WT yeast gro inh: growth inhibition of WT yeast, mitochondrial fusion screen. 2.1% of 190,000 active. inhibition, % at 10 µM. AID 1362. mitochondrial fusion phenotypic screen, WT strain; in the data active = inhibition above about 58%; tested in S. cerevisiae
KCC2 mod: modulators of human KCC2 chloride dependent transport; KCC2 cells, thallium flux FluoZin-2 fluorescence; B-score of Tl+ flux slope (higher = more flux/activation; lower = inhibition) at 10 µM; 2.2% of 190,000 active; AID 1456; Q9H2X9;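 active = thallium flux slope and its plate-corrected score both differing from the plate sample mean at a set confidence after two filtering rounds, in either direction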;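 also: slope of fluorescence scaled to starting intensity during 10 to 20 s after thallium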
Target sequence (Q9H2X9 whole entry, looked up): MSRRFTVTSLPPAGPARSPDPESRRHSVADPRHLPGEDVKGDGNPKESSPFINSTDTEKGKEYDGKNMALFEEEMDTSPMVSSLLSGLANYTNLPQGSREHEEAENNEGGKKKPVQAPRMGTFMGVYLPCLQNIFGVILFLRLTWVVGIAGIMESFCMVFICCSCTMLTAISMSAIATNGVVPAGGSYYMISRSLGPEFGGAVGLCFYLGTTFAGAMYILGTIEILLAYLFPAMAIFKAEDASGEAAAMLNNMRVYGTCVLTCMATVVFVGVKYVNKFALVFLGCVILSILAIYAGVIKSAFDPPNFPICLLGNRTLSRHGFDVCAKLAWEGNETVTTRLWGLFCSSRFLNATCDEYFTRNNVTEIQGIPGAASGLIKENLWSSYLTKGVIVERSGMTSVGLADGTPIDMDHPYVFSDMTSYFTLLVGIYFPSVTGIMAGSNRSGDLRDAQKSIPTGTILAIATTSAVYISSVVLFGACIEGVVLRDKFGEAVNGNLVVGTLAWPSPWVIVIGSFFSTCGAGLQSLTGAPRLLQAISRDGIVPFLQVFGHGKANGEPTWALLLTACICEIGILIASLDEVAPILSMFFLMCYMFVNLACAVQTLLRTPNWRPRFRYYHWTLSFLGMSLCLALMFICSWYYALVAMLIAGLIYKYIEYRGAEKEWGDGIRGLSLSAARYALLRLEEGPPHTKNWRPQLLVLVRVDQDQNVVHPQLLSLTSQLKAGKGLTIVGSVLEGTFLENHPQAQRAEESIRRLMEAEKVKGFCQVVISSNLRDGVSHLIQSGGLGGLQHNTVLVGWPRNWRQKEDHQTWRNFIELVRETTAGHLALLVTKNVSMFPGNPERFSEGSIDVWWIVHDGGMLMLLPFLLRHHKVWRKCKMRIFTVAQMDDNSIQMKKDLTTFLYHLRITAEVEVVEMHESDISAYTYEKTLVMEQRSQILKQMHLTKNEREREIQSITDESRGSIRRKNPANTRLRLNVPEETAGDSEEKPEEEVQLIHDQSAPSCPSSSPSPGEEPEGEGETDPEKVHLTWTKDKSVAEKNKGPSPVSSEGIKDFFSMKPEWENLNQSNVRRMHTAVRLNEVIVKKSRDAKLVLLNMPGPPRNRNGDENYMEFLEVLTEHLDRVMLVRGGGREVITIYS
Yeast lifespan up: yeast lifespan extension. S. cerevisiae growth with nicotinamide, OD615; deaD strain in restrictive glucose medium. inhibition of the nicotinamide effect, % at 10 µM. 0.68% of 130,000 active. AID 775;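 active = inhibition above a set limit, placed 3 SD over the median of all compounds, cut at about 26% in these data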
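System: DeaD-strain S. cerevisiae / Buffer or medium: CSMM-D, restrictive glucose (dextrose) synthetic minimal medium / Probe or stimulus: nicotinamide, 1.5 mM, co-present with compound / Compound: one concentration, 10 µM, DMSO 0.25% / Incubation: 48 h compound exposure at 30 °C, humidified / Technique: optical density (absorbance) at 615 nm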
Yeast growth inh: reduces growth of yeast BB579 in restrictive medium. S. cerevisiae BB579 growth, OD615, 48 h. inhibition, % at 10 µM. 0.51% of 140,000 active. AID 804;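 active = inhibition above a set limit, 3 SD over the mean compound inhibition, cut at about 44% in these data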
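Assay system: S. cerevisiae DeaD strain BB579 yeast. Medium: CSMM-D restrictive synthetic medium containing dextrose (glucose). Times: 4 h cell preincubation, 48 h compound exposure, 30 °C humidified. Signal: OD615 turbidity measurement. Benchmarks: positive control amphotericin B 10 µg/mL.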
Hits are given with their value; – = inactive; · = no result shown.

SMILES | RAM network inh | WT yeast gro inh | KCC2 mod | Yeast lifespan up | Yeast growth inh
COCCN(CCOC)S(=O)(=O)c1ccc(C(=O)Nc2sc3c(c2C(N)=O)CCCCC3)cc1 | – | – | – | 40 | –
O=c1[nH]nc(SCc2nnc(-c3cccc(Cl)c3)o2)n1C1CCCCC1 | · | · | – | · | ·
O=c1c2ccccc2[nH]c(=S)n1CCCN1CCN(C2CCCCC2)CC1 | – | – | – | – | –
O=C(c1cccs1)n1nc(-c2ccco2)nc1SCc1ccccc1 | 10 | – | · | – | –
COc1ccc(S(=O)(=O)n2ccc(-c3cnc(-c4ccccc4)s3)n2)cc1 | 9.3 | – | · | – | –
CC(C(=O)NC(=O)NC1CCCCC1)N1CCN(C(c2ccccc2)c2ccccc2)CC1 (configuration not stated) | – | 73 | – | – | –
CCOC(=O)c1c(N)sc(C(O)(C(F)(F)F)C(F)(F)F)c1-c1ccccc1 | – | 97 | – | – | –
COCCn1c(C)cc(C(=O)COC(=O)c2ccccc2Br)c1C | – | – | – | · | ·
Cc1ccc(/C=C/C(=O)N2CCN(c3ncccn3)CC2)o1 | – | – | – | – | –
COc1ccc(C(=O)C[n+]2cccc(C)c2)cc1 | – | – | – | – | –
c1ccc2c(c1)ncn2CCCOc1ccc2c(c1)CCC2 | – | 65.3 | · | – | –
O=C(N/N=C/c1c(O)n(-c2ccccc2Cl)c(=O)c2ccccc12)C1COc2ccccc2O1 (configuration not stated) | – | – | – | – | –
CCOc1ccc(-n2cc(C(=O)c3cc(Cl)ccc3O)cc(C#N)c2=O)cc1 | – | 59 | – | · | ·
Cn1nc(C(F)(F)F)c(-c2cccc(C(F)(F)F)c2)c1NC(=O)CSCC(=O)O | · | · | – | · | ·
CCN1/C(=C/c2ccc3cc(C)cc(C)c3[n+]2CC)Sc2cc(C)ccc21 | – | 95 | – | · | ·
CNC(=S)N/N=C/c1cn(Cc2c(F)cccc2Cl)c2ccccc12 | – | 62 | – | – | –
COC(=O)c1cc(OC)c(OC)cc1NC(=O)Cn1nnc(-c2ccccc2Cl)n1 | – | – | – | – | –
O=C(O)c1cccc(-n2cccc2/C=C/[N+](=O)[O-])c1 | · | · | – | · | ·
COc1cccc(NC(=O)COC(=O)CC(NC(N)=O)c2ccc(Cl)cc2)c1 (configuration not stated) | · | · | – | · | ·
FC(F)(F)c1cccc(CNc2ncccc2-c2nc3cc(Cl)ccc3o2)c1 | 8.5 | – | · | – | –
COc1cccc(/C=C/C(=O)NCc2ccc(S(N)(=O)=O)cc2)c1 | · | · | – | · | ·
COc1ccc(C(CC(=O)c2ccccc2)CC(=O)c2ccccc2)cc1 | · | · | – | · | ·
c1ccc2c(c1)ncn2CCCCOc1ccc2c(c1)CCC2 | – | 69.2 | · | – | –
O=C(Nc1nnc(-c2ccc3c(c2)OCCO3)o1)c1ccc(Cc2ccccc2)cc1 | – | 61 | – | – | –
CC(C(=O)NCCC1=CCCCC1)c1ccc([N+](=O)[O-])cc1 (configuration not stated) | – | – | – | · | ·
SMILES | RAM network inh | WT yeast gro inh | KCC2 mod | Yeast lifespan up | Yeast growth inh
Cc1ccc(N(C(=O)c2nsc(Cl)c2Cl)C(C(=O)NC2CCCC2)c2ccc(O)cc2)cc1C (configuration not stated) | – | – | – | – | –
Cc1cc(C)nc(-n2nc(C)cc2Nc2ccccc2)n1 | – | 72 | · | – | –
O=C1CC(c2cccc(Cl)c2)CC(O)=C1C=Nc1cccc(Cl)c1 (configuration not stated) | – | 81 | – | 29 | –
C/C(=N\NC(=O)c1ccc2c(c1)OCO2)c1ccc(O)cc1 | · | · | – | · | ·
Cc1ccc(-n2nnc3c(=O)n(CC(=O)N4CCC(C)CC4)cnc32)cc1 | – | – | – | – | 43
COc1ccc(C(C(=O)NC2CCCC2)N(Cc2ccccc2)C(=O)c2nsc(Cl)c2Cl)cc1 (configuration not stated) | – | 63 | – | – | –
COc1cc(OC)cc(C(=O)N[C@H](C(=O)OCC(=O)Nc2ccc(C(C)C)cc2)C(C)C)c1 | 8.5 | – | – | – | –
COc1ccc(CCn2nnnc2C(CC(C)C)N2CCN(c3ncccn3)CC2)cc1OC (configuration not stated) | – | 66 | · | – | –
COc1ccc(OC)c(NC(=S)NCCSc2ccc(C)cc2)c1 | – | 67 | – | – | –
Cc1cccc(Cn2c(C(=O)OC(C)C)cc3c2ccn3C)c1 | 11 | – | – | – | –
NNC(=O)c1cccc(COc2cccc(Br)c2)c1 | – | 73 | – | – | –
CCOc1ccc(NC(=O)Cn2nnc(-c3ccccc3NC(=O)c3cccs3)n2)cc1 | 8.4 | – | – | – | –
CCOc1cccc(CNc2ccc(O)cc2)c1OCc1ccc(Cl)cc1Cl | – | 66 | – | – | –
Cc1nn(-c2ccccc2)c(C)c1C(=O)Nc1nnc(-c2ccco2)o1 | – | – | · | – | –
C=CCOc1ccc(CNn2cn[nH]c2=S)cc1OC | – | – | · | – | –
Cc1ccc(-n2nc(C(=O)N3CCN(C)CC3)c3c4ccccc4n(C)c3c2=O)cc1 | · | · | – | · | ·
O=C(C[n+]1cn(C(F)F)c2ccccc21)c1ccc(OC(F)F)cc1 | – | 71 | – | · | ·
CCOc1ccc(C(=O)/C=C/Nc2ccc(S(=O)(=O)Nc3onc(C)c3C)cc2)cc1 | – | – | – | – | –
COc1ccc(N(C)S(=O)(=O)c2cccc(C(=O)NC3CCCC3)c2)cc1 | – | – | – | · | ·
CCOC(=O)N1CCc2c(sc3nc4n(c(=O)c23)N=C(c2ccc(OC)cc2)CS4)C1 | · | · | – | · | ·
COc1cccc2c1C(=O)c1c(O)c3c(c(O)c1C2=O)C[C@@](O)(C(=O)CO)C[C@@H]3O[C@H]1C[C@H](N)[C@H](O)[C@H](C)O1 | – | 59 | – | – | –
Cc1ccc(NC(=S)NC(=O)/C=C/c2ccco2)c(O)c1 | – | – | – | · | ·
Cc1ccc(C)c(NC(=S)NNC(=O)c2ccco2)c1 | – | – | – | – | –
O=C(CN1CCCCC1)Nc1cccc(-n2cnnn2)c1 | – | – | – | – | –
Cc1ccc(-c2nn(-c3cc(N4CCNCC4)ccc3[N+](=O)[O-])c(=O)c3ccccc23)cc1 | – | – | – | · | ·
SMILES | RAM network inh | WT yeast gro inh | KCC2 mod | Yeast lifespan up | Yeast growth inh
CCn1c2ccccc2c2cc(NC(=O)c3cc(OC)cc(OC)c3)ccc21 | 8.6 | – | – | – | –
CN(C)CCCN1C(=O)c2oc3ccccc3c(=O)c2C1c1cccs1 (configuration not stated) | – | – | 7.3 | – | –
O=C(Nc1ccc(Cl)cc1)c1ccc2c(c1)OCO2 | – | 80 | – | – | –
COc1ccc(-n2c(C)cc(/C=C3/SC(=S)N(C)C3=O)c2C)cc1 | – | – | – | – | –
CCN1/C(=C\c2ccc3cc(C)ccc3[n+]2CC)Sc2cc(C)c(C)cc21 | – | 88 | – | · | ·
Cc1cc(C)cc(C(=O)NCC(=O)OCC(=O)N2CCN(S(=O)(=O)c3ccc4ccccc4c3)CC2)c1 | – | – | – | – | –
Cc1nn(-c2ccccc2)c(N)c1N=Nc1ccc2ccccc2c1 | – | 70 | – | – | –

Screening results from PubChem BioAssay.
